Measurements reported in ChEMBL document CHEMBL1158473, “Aromatic 2-(thio)ureidocarboxylic acids as a new family of modulators of multidrug resistance-associated protein 1: synthesis, biological evaluation, and structure-activity relationships” (J Med Chem, 2009).
Activity calls are given as the source filed them. The calls are words filed in the database; no cut-off is given here.

Experiments:
[1] = biological target: T1, Multidrug resistance-associated protein 1 (Homo sapiens, UniProt P33527); experiment: Inhibition of MRP1 expressed in multidrug resistant human 2008 cells assessed as calcein AM accumulation by fluorescence assay in presence of p-gp and BCRP inhibitor XR9577; assay type: cell-based
Procedure, shortened: (§1)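 Transfected 2008 MRP1 cells run beside 2008 WT cells, 21000 cells per well in Krebs-HEPES buffer. Cobalt sulfate was added to quench extracellular calcein, plus XR9577 to block P-gp. After 30 min preincubation with compound, calcein AM (final 0.5 μM) was added and fluorescence followed 30 min. Slopes were normalized and fitted by a four-parameter logistic; indomethacin (0.316–178 μM) was included.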

BCRP (ABCG2) = biological target: T2, BCRP (ABCG2) (Homo sapiens, UniProt Q9UNQ0); experiment: Inhibition of BCRP expressed in human MCF7 MX cells at 31.6 uM by Hoechst 33342 staining relative to 10 uM XR9577; assay type: cell-based; conditions: MCF7 MX cells expressing BCRP, probe Hoechst 33342
T2 sequence (Q9UNQ0 whole entry): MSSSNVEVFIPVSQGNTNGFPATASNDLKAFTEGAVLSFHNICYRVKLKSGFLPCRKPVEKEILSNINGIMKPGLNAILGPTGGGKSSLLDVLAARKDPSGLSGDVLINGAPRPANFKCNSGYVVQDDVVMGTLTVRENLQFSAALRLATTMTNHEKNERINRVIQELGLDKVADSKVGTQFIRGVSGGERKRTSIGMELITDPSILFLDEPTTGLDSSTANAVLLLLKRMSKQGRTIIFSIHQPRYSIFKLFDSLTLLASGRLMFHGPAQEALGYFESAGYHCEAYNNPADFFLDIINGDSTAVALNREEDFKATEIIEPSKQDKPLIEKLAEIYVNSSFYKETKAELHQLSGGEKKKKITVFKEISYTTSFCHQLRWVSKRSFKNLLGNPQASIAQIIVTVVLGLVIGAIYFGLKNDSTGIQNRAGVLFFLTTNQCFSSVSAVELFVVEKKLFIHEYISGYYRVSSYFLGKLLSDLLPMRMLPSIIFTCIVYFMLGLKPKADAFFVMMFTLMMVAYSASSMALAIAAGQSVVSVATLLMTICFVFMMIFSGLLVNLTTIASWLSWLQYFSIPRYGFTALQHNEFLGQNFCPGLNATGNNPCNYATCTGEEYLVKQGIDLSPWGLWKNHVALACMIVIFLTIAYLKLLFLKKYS
Procedure, shortened: (§2)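 MCF-7 MX cells, with parental MCF-7 alongside, in RPMI 1640 plus 10% FCS. Cells washed in Krebs-HEPES, about 20000 per well, preincubated with compound 30 min at 37 °C, 5% CO2. Hoechst 33342 added and fluorescence (ex 355/em 460 nm) read every 120 s up to 2400 s at 37 °C. Background-subtracted slopes were fitted; XR9577 10 μM served as positive control.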

2008 [2] = experiment: Cytotoxicity against human 2008 cells after 72 hrs by MTT assay; conditions: Homo sapiens, 2008, 72 h
[3] = biological target: T1, Multidrug resistance-associated protein 1; experiment: Inhibition of MRP1-mediated calcein AM transport expressed in multidrug resistant human 2008 cells assessed as calcein AM accumulation at 100 uM by fluorescence assay in presence of p-gp and BCRP inhibitor XR9577; assay type: cell-based; conditions: human, 2008, 100 µM
[4] = biological target: T3, Broad substrate specificity ATP-binding cassette transporter ABCG2 (Homo sapiens, UniProt Q9UNQ0); experiment: Inhibition of BCRP expressed in MCF7 MX cells by Hoechst 33342 staining; assay type: cell-based; procedure, shortened: as §2
T3 sequence (Q9UNQ0 whole entry): T2 sequence (Q9UNQ0 whole entry)

2008 [5] = experiment: Potentiation of vinblastine-induced cytotoxic activity against MRP1-expressing human 2008 cells at 31.6 uM after 72 hrs by MTT assay; assay type: functional, cell-based
Procedure, shortened: (§3)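 2008 MRP1 cells given a fixed 31.6 μM modulator together with vinblastine or daunorubicin at 0.1 nM–100 μM. Cytostatic alone was tested on 2008 MRP1 and WT cells as control; indomethacin 31.6 μM served as positive control. After 72 h, viability was read by MTT.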

2008 [6] = experiment: Potentiation of daunorubicin-induced cytotoxic activity against MRP1-expressing human 2008 cells at 31.6 uM after 72 hrs by MTT assay; assay type: functional, cell-based; procedure, shortened: as §3
2008 [7] = experiment: Cytotoxicity against human 2008 cells after 24 hrs by MTT assay; assay type: cell-based; conditions: Homo sapiens, 2008, 24 h
[8] = biological target: T1, Multidrug resistance-associated protein 1; experiment: Inhibition of MRP1; procedure, shortened: as §1
A2780 ADR [9] = experiment: Inhibition of P-gp expressed in human A2780/ADR cells assessed as calcein AM accumulation a 100 uM by fluorescence assay; assay type: cell-based
Procedure, shortened: (§4)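 P-gp-overexpressing A2780/ADR cells, with wild-type A2780 alongside. Calcein AM accumulation run as in the MRP1 assay (30 min preincubation, final 0.5 μM calcein AM, 30 min reading) but without cobalt or XR9577. XR9577 10 μM served as positive control.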

A2780 ADR [10] = experiment: Inhibition of P-gp expressed in human A2780/ADR cells assessed as calcein AM accumulation a 31.6 uM by fluorescence assay; assay type: cell-based; procedure, shortened: as §4

T1 sequence (P33527 whole entry): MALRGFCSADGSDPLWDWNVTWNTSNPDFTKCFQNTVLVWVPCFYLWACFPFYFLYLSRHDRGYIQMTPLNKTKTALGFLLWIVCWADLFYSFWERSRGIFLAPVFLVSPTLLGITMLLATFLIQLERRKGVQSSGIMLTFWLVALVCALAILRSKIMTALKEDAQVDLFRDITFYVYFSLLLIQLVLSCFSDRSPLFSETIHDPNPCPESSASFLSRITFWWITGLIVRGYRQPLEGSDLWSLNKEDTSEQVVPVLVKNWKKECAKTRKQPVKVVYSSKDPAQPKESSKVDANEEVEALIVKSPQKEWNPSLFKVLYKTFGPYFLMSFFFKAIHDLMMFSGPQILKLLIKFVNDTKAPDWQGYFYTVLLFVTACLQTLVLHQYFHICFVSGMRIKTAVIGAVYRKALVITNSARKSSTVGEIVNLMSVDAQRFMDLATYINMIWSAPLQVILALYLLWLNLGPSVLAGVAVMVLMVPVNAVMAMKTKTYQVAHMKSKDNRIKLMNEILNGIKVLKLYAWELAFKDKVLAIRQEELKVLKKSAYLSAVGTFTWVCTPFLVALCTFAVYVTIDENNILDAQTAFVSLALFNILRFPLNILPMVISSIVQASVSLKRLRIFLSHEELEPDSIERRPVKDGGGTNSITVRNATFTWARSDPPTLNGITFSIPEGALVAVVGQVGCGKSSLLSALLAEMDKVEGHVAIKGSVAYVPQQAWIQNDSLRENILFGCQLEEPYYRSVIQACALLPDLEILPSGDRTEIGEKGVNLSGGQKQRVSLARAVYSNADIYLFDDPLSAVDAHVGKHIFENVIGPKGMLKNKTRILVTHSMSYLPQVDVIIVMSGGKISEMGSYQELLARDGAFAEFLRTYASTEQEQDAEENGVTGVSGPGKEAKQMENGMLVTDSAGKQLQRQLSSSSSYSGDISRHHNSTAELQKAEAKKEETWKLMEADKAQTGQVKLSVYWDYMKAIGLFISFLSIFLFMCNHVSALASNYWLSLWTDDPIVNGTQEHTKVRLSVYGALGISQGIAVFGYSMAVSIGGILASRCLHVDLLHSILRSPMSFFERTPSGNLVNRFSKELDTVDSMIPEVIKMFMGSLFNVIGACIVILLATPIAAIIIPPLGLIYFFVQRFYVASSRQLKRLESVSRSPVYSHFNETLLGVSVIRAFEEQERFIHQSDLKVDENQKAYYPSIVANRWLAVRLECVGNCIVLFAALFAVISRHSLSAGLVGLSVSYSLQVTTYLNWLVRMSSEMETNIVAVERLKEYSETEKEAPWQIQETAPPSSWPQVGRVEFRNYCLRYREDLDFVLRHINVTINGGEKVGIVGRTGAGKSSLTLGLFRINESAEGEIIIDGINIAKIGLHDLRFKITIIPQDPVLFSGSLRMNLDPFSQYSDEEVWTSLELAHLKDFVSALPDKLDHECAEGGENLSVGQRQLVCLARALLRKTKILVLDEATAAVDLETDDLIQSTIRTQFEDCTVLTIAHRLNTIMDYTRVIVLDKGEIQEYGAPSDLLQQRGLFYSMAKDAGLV

| SMILES | IC50 [1] [µM] | inhibition (INH) [3] | IC50 2008 [2] [µM] | also measured |
| --- | --- | --- | --- | --- |
| CCN(CC)C(=S)Nc1scc(C(C)C)c1C(=O)O | 14.5 | – | – | – |
| CCN(CC)C(=O)Nc1sc2c(c1C(=O)O)CCCC2 | – | – | > 100 | inhibition at 31.6 µM (BCRP (ABCG2)): 25% |
| CCN(CC)C(=O)Nc1cc2ccccc2cc1C(=O)O | – | – | > 100 | – |
| CCN(CC)C(=S)Nc1sc(C)c(C)c1C(=O)O | 20.4 | – | – | – |
| Cc1sc(NC(=S)N2CCOCC2)c(C(=O)O)c1C | 18.3 | – | – | – |
| CCN(CC)C(=S)Nc1sc(C(N)=O)c(C)c1C(=O)O | > 100 | – | – | – |
| O=C(O)c1c(-c2ccccc2)csc1NC(=S)N1CCOCC1 | – | Not Active | – | – |
| CCN(CC)C(=S)Nc1sc2c(c1C(=O)O)CCCC2 | 2.71 | – | > 100 | inhibition at 31.6 µM (BCRP (ABCG2)): 25% |
| CCN(CC)C(=S)Nc1sc2c(c1C(=O)O)C(C)CCC2 (racemic) | 4.06 | – | > 100 | IC50 [4]: 9.1 µM |
| Cc1sc(NC(=S)N(C)C2CCCCC2)c(C(=O)O)c1C | 4.19 | – | > 100 | inhibition at 31.6 µM (BCRP (ABCG2)): 25% |
| CC(C)NC(=O)Nc1sc2c(c1C(=O)O)CCCC2 | – | Not Active | – | – |
| CN(C(=S)Nc1sccc1C(=O)O)C1CCCCC1 | 4.51 | – | > 100 | Activity 2008 [5]: inactive; Activity 2008 [6]: inactive; IC50 [4]: 10.2 µM |
| CN(C(=O)Nc1ccccc1C(=O)O)C1CCCCC1 | – | – | > 100 | inhibition at 31.6 µM (BCRP (ABCG2)): 25% |
| CN(C)C(=S)Nc1sc2c(c1C(=O)O)CCCC2 | – | Not Active | – | – |
| Cc1cc(NC(=O)N2CCOCC2)c(C(=O)O)cc1C | 43.4 | – | – | – |
| CCN(CC)C(=S)Nc1sc2c(c1C(=O)O)CCC2 | 2.56 | – | > 100 | inhibition at 31.6 µM (BCRP (ABCG2)): 25% |
| CN(C(=S)Nc1ccccc1C(=O)O)C1CCCCC1 | – | – | > 100 | inhibition at 31.6 µM (BCRP (ABCG2)): < 20% |
| CCN(CC)C(=S)Nc1sc2c(c1C(=O)O)CCCCC2 | 5.97 | – | > 100 | inhibition at 31.6 µM (BCRP (ABCG2)): 25% |
| O=C(O)c1c(NC(=O)N2CCOCC2)sc2c1CCCC2 | – | Not Active | – | – |
| COc1cc(C2Oc3cc(-c4oc5cc(O)cc(O)c5c(=O)c4O)ccc3OC2CO)ccc1O (stereo not given) [DEHYDROSILYLBIN] | – | – | – | IC50 [8]: 1.1 µM |
| CN1CCN(C(=S)Nc2sc3c(c2C(=O)O)CCCC3)CC1 | – | Not Active | – | – |
| O=C(O)c1c(NC(=S)N2CCOCC2)sc2c1CCCC2 | – | Not Active | – | – |
| CCN(CC)C(=O)Nc1sc2c(c1C(=O)O)CCC2 | – | – | > 100 | inhibition at 31.6 µM (BCRP (ABCG2)): 25% |

Now from value to compound, other results behind:

| IC50 [1] [µM] | inhibition (INH) [3] | SMILES | IC50 2008 [2] [µM] | also measured |
| --- | --- | --- | --- | --- |
| 24 | – | CN(CCc1ccccc1)C(=S)Nc1ccccc1C(=O)O | – | – |
| 20.7 | – | O=C(O)c1ccccc1NC(=S)N1CCNCC1 | – | – |
| 21.6 | – | CCN(CC)C(=S)Nc1ccccc1C(=O)O | – | – |
| – | Not Active | O=C(O)c1c(NC(=S)N2CCOCC2)sc2ccccc12 | – | – |
| 26.4 | – | CCN(CC)C(=O)Nc1ccccc1C(=O)O | – | – |
| – | Not Active | Cc1ccc(NC(=O)N2CCOCC2)c(C(=O)O)c1 | – | – |
| – | Not Active | Cc1ccc(NC(=O)N(C)c2ccccc2)c(C(=O)O)c1 | – | – |
| – | Not Active | CN(CCc1ccccc1)C(=O)Nc1ccccc1C(=O)O | – | – |
| 27.5 | – | O=C(O)c1cc(-c2ccccc2)sc1NC(=S)N1CCOCC1 | – | – |
| 43.1 | – | O=C(O)c1ccccc1NC(=O)N1CCCC1 | – | – |
| – | Not Active | Cc1ccc(NC(=O)N(C)CCc2ccccc2)c(C(=O)O)c1 | – | – |
| – | Not Active | COC(=O)CN(C)C(=O)Nc1ccccc1C(=O)O | – | – |
| – | Not Active | CN(C(=O)Nc1ccccc1C(=O)O)c1ccccc1 | – | – |
| – | Not Active | Cc1ccc(NC(=O)N(C)Cc2ccccc2)c(C(=O)O)c1 | – | – |
| 1.23 | – | CN(C(=S)Nc1sc2ccccc2c1C(=O)O)C1CCCCC1 | > 100 | inhibition at 31.6 µM (BCRP (ABCG2)): 25% |
| 4.18 | – | CCN(CC)C(=S)Nc1ccsc1C(=O)O | – | IC50 2008 [7]: > 100 µM; inhibition at 31.6 µM (BCRP (ABCG2)): 25% |
| 0.932 | – | CCN(CC)C(=S)Nc1sc2ccccc2c1C(=O)O | > 100 | Activity 2008 [5]: inactive; Activity 2008 [6]: inactive; IC50 [4]: 6.16 µM |
| 18.3 | – | O=C(O)c1ccccc1NC(=S)N1CCCC1 | – | – |
| 198 | – | CN(C(=S)Nc1ccccc1C(=O)O)c1ccccc1 | – | – |
| 14.3 | – | CCN(CC)C(=S)Nc1sc(-c2ccccc2)cc1C(=O)O | > 100 | inhibition (A2780 ADR [9]): 40%; inhibition (A2780 ADR [10]): 20% |
| 29.1 | – | CN(Cc1ccccc1)C(=S)Nc1ccccc1C(=O)O | – | – |
| – | Not Active | O=C(O)c1ccccc1NC(=S)N1CCOCC1 | – | – |
| 22.8 | – | Cc1ccc(NC(=O)N(C)C2CCCCC2)c(C(=O)O)c1 | – | – |
| – | Not Active | O=C(O)c1ccccc1NC(=O)N1CCOCC1 | – | – |
| 4.46 | – | CCN(CC)C(=S)Nc1sccc1C(=O)O | > 100 | inhibition at 31.6 µM (BCRP (ABCG2)): 25% |
| 42.6 | – | CN(Cc1ccccc1)C(=O)Nc1ccccc1C(=O)O | – | – |
